Data: ChEMBL document CHEMBL1142958, “Carboxylated, heteroaryl-substituted chalcones as inhibitors of vascular cell adhesion molecule-1 expression for use in chronic inflammatory diseases” (J Med Chem, 2007)
Activity calls are given as the source filed them. The calls are words filed in the database; no cut-off is given here.

Key:
[1] = Inhibition of TNF-alpha-induced VCAM1 expression in HPAECs; type: functional, Homo sapiens
Outline: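 Cells were seeded to reach 90–95% confluency the next day. They were stimulated with TNF-α (1 ng/mL) ± compound (final DMSO 0.25%) for about 16 h and scored visually for toxicity. Cell-surface VCAM-1 was measured by anti-VCAM-1 (0.25 µg/mL, 30 min, 37 °C), then HRP anti-mouse IgG and TMB, read at OD 450 nm. IC50 is relative to the TNF-only response; mean of ≥3 determinations.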

[2] = tested on: Mus musculus; experiment: Activity in sc dosed ovalbumin-sensitized/challenged Balb/C mouse model of allergic asthma by measuring reduced IgE levels after 14 days; type: functional, organism-based
[3] = species: Rattus norvegicus; experiment: Inhibition of paw swelling in rat adjuvant arthritis model; type: functional, organism-based
[4] = tested on: PBMC; experiment: Inhibition of LPS-induced IL1-beta secretion in HPBMCs at 5 uM; type: functional, cell-based; details: Homo sapiens
[5] = species: Homo sapiens; experiment: Inhibition of TNF-alpha-induced MCP1 expression in HPAECs; type: functional
[6] = tested on: Mus musculus; experiment: Inhibition of airway eosinophilia in BALF in sc dosed ovalbumin-sensitized/challenged Balb/C mouse model of allergic airway inflammation after 14 days; type: functional, organism-based
Outline: (§1)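 Male Balb/C mice, 5–6 weeks old, were sensitized i.p. with ovalbumin (8 µg) emulsified in aluminum hydroxide (1 mg) per mouse. They were then dosed s.c. in 2% Cremophor at 150, 100 or 50 mg/kg bid on days 11–13 and once on day 14. On day 14 lungs were lavaged (DMEM/F-12 + 5% FBS). Eosinophils were expressed as % of ≥300 Diff Quik-stained cytospin cells. Dexamethasone 3 mg/kg i.p. served as positive control.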

[7] = tested on: Mus musculus; experiment: Inhibition of tissue eosinophilia in sc dosed ovalbumin-sensitized/challenged Balb/C mouse model of allergic asthma after 14 days; type: functional, organism-based
[8] = species: Rattus norvegicus; experiment: Inhibition of splenomegaly in rat adjuvant arthritis model; type: functional, organism-based
[9] = species: Homo sapiens; experiment: Inhibition of TNF-alpha-induced E-selectin expression in HPAECs; type: functional
[10] = tested on: Mus musculus; experiment: Reduction of airway hyperresponsiveness in sc dosed ovalbumin-sensitized/challenged Balb/C mouse model of allergic asthma after 14 days; type: functional, organism-based
[11] = tested on: Mus musculus; experiment: Activity in sc dosed ovalbumin-sensitized/challenged Balb/C mouse model of allergic asthma assessed as reduction of elevated lung mRNA levels of Th2 cytokines after 14 days; type: functional, organism-based
[12] = Plasma concentration in ovalbumin-sensitized/challenged Balb/C mouse model of allergic airway inflammation at 50 mg/kg, sc after 14 days; type: ADME, organism-based; parameters: dose 50 mg/kg, route subcutaneous
Outline: (§2)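 Ovalbumin/alum-sensitized male Balb/C mice received s.c. doses in 2% Cremophor, bid on days 11–13 and once on day 14. Blood for plasma drug level was collected at euthanasia on day 14, 2–3 h after the final dose.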

[13] = tested on: Mus musculus; experiment: Reduction of eosinophil level in BALF in ovalbumin-sensitized/challenged Balb/C mouse model of allergic airway inflammation at 100 mg/kg, po after 14 days; type: functional; parameters: scale not given: the % may be the effect or the level left
[14] = tested on: Mus musculus; experiment: Reduction of eosinophil level in BALF in ovalbumin-sensitized/challenged Balb/C mouse model of allergic airway inflammation at 150 mg/kg, sc after 14 days; type: functional; parameters: scale not given: the % may be the effect or the level left; details: route subcutaneous; outline: as §1
[15] = Plasma concentration in ovalbumin-sensitized/challenged Balb/C mouse model of allergic airway inflammation at 150 mg/kg, sc after 14 days; type: ADME, organism-based; parameters: dose 150 mg/kg, route subcutaneous; outline: as §2
[16] = tested on: Mus musculus; experiment: Reduction of eosinophil level in BALF in ovalbumin-sensitized/challenged Balb/C mouse model of allergic airway inflammation at 50 mg/kg, sc after 14 days; type: functional; parameters: scale not given: the % may be the effect or the level left; details: route subcutaneous; outline: as §1
[17] = Plasma concentration in ovalbumin-sensitized/challenged Balb/C mouse model of allergic airway inflammation at 100 mg/kg, sc after 14 days; type: ADME, organism-based; parameters: dose 100 mg/kg, route subcutaneous; outline: as §2

| Structure (SMILES) | IC50 [1] [nM] | further results |
| --- | --- | --- |
| COc1cc(OCC(=O)N2CCOCC2)c(/C=C/C(=O)c2ccc(C(=O)O)cc2)cc1-c1cccs1 | 6000 |  |
| COc1ccc(-c2cccs2)cc1/C=C/C(=O)c1ccc(C(=O)O)cc1 | 3100 |  |
| COCCOCCOc1cc(OC)c(/C=C/C(=O)c2ccc(C(=O)O)cc2)cc1-c1cccs1 | 6500 |  |
| COCCOCCOCCOc1cc(OC)c(-c2cccs2)cc1/C=C/C(=O)c1ccc(C(=O)O)cc1 | 4000 |  |
| CCOc1cc(OC)c(/C=C/C(=O)c2ccc(C(=O)O)cc2)cc1-c1cccs1 | 4900 |  |
| COc1cc(OCCCN2CCOCC2)c(/C=C/C(=O)c2ccc(C(=O)O)cc2)cc1-c1cccs1 | 900 |  |
| COc1cc(OC)c(-c2cccs2)cc1/C=C/C(=O)c1cccc(C(=O)O)c1 | 4200 |  |
| CCc1cc(/C=C/C(=O)c2ccc(C(=O)O)cc2)c(OC)cc1OC | 22000 |  |
| COc1cc(OCC(CO)CO)c(-c2cccs2)cc1/C=C/C(=O)c1ccc(C(=O)O)cc1 | 41000 |  |
| COCCOCCOc1cc(OC)c(-c2cccs2)cc1/C=C/C(=O)c1ccc(C(=O)O)cc1 | 1300 |  |
| COc1cc(OC)c(-c2cc3ccccc3o2)cc1/C=C/C(=O)c1ccc(C(=O)O)cc1 | 300 |  |
| CCOC(=O)c1ccc(C(=O)/C=C/c2cc(-c3cc4ccccc4s3)c(OC)cc2OC)cc1 | 3100 |  |
| COc1cc(OC)c(-c2csc(C)n2)cc1/C=C/C(=O)c1ccc(C(=O)O)cc1 | 2500 |  |

Continued by falling IC50 [1], values first:

| IC50 [1] [nM] | Structure (SMILES) | further results |
| --- | --- | --- |
| 21000 | COc1cc(OCC(CO)CO)c(/C=C/C(=O)c2ccc(C(=O)O)cc2)cc1-c1cccs1 |  |
| 8600 | COc1cc(OC)c(-c2cccs2)cc1/C=C/C(=O)c1ccccc1C(=O)O |  |
| 4400 | COc1cc(OC)c(-c2nc3ccccc3[nH]2)cc1/C=C/C(=O)c1ccc(C(=O)O)cc1 |  |
| 3800 | COc1cc(OC)c(-c2cccs2)cc1/C=C/C(=O)c1ccc(C(=O)O)cc1 |  |
| 2100 | COc1cc(OC)c(-c2ccsc2)cc1/C=C/C(=O)c1ccc(C(=O)O)cc1 |  |
| 1700 | COc1cc(OC)c(-c2cc3ccccc3s2)cc1/C=C/C(=O)c1ccc(C(=O)NC(=O)C(C)C)cc1 |  |
| 1200 | COc1cc(OC)c(-c2cc3ccccc3n2C(=O)OC(C)(C)C)cc1/C=C/C(=O)c1ccc(C(=O)O)cc1 |  |
| 1000 | COc1cc(OC)c(-c2ccc(C)s2)cc1/C=C/C(=O)c1ccc(C(=O)O)cc1 |  |
| 900 | COc1cc(OC)c(-c2cc3ccccc3[nH]2)cc1/C=C/C(=O)c1ccc(C(=O)O)cc1 | concentration at 336 h [12]: 10 µM; Activity [6]: Dose-dependent effect; Activity [13]: 43%; Activity [14]: 81%; concentration at 336 h [15]: 19 µM; Activity [16]: 55%; concentration at 336 h [17]: 14 µM |
| 800 | COc1cc(OC)c(-c2cc3ccccc3s2)cc1/C=C/C(=O)c1ccc(C(=O)NCCN2CCOCC2)cc1 |  |
| 800 | COc1cc(OCCN2CCOCC2)c(/C=C/C(=O)c2ccc(C(=O)O)cc2)cc1-c1cccs1 |  |
| 800 | COc1cc(OC)c(-c2cc3ccccc3s2)cc1/C=C/C(=O)c1ccc(C(=O)NC(C)=O)cc1 |  |
| 600 | COc1cc(OC)c(-c2cc3ccccc3s2)cc1/C=C/C(=O)c1ccc(C(=O)O)cc1 | Activity [2]: Active; Activity [3]: Dose-dependent effect; Activity [4]: Active; Activity [5]: Active; Activity [6]: Dose-dependent effect; Activity [7]: Dose-dependent effect; Activity [8]: Dose-dependent effect; Activity [9]: Active; Activity [10]: Active; Activity [11]: Active |
| 500 | CONC(=O)c1ccc(C(=O)/C=C/c2cc(-c3cc4ccccc4s3)c(OC)cc2OC)cc1 |  |
| 200 | COc1cc(OC)c(-c2cc3ccccc3s2)cc1/C=C/C(=O)c1ccc(C(N)=O)cc1 |  |
